Data set [1] deals with Plasma. The data set can be described thus: Anticoagulant potency in human plasma assessed as concentration required to double the time to clot formation by PT assay. In kind it is functional. In outline:
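Human normal plasma mixed with compound dilutions in DMSO (1.5 µL into 48.5 µL), preincubated 4 min at 37 °C, clotting started with thromboplastin and timed on an automatic coagulometer. Prolongation relative to DMSO; concentration doubling clotting time derived by least-squares regression; mean of duplicates.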

For the next data set, the target named is Coagulation factor X (Homo sapiens, UniProt P00742). Description: Inhibition of human factor 10a.
Another data set has as its target CYP3A4 (Homo sapiens, UniProt P08684). The data set can be described thus: Inhibition of CYP3A4 expressed in human B-lymphoblastoid cells at 10 uM. The class given is ADME, cell-based. In outline: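 Recombinant CYP3A4 (10 nM, from CYP3A4-expressing human B-lymphoblastoid cells) incubated with 100 µM testosterone and 10 µM test compound for 30 min at 37 °C; 6β-hydroxytestosterone formation quantified by HPLC-UV.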

In data set [2] the test system is Plasma. Description: Anticoagulant potency in mouse plasma assessed as concentration required to double the time to clot formation by PT assay. The class given is functional.
Data set [3] relates to Plasma. The data set can be described thus: Anticoagulant activity in mouse plasma assessed as ratio of prothrombin time in drug to untreated control at 30 mg/kg, po. The class given is functional. In outline:
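Male ICR mice (30-35 g), fasted >12 h, dosed orally at 30 mg/kg as suspension in 0.5% methylcellulose; vehicle controls. Citrated aortic blood drawn 1 h post-dose under pentobarbital anaesthesia, spun 1000g 10 min to platelet-poor plasma. PT on 50 µL plasma preincubated 4 min at 37 °C, started with thromboplastin; clotting time expressed relative to control group (n = 3).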

The nature of a further data set: physchem. As to conditions: buffer, pH 7.4.
The nature of data set [4]: Basicity, pKa by titration method. The class given is physicochemical.

Here are results for 20 compounds from ChEMBL document CHEMBL1150763, “Discovery of imidazo[1,5-c]imidazol-3-ones: weakly basic, orally active factor Xa inhibitors” (J Med Chem, 2008).

A word on the IC50: it is the concentration needed to halve the response being measured. A lower IC50 goes with greater potency in that assay. The term inhibition denotes how much of the control response was suppressed. What is called logD is the decadic logarithm of the distribution of all forms, ionised or not, between an organic phase and buffer at a given pH. A low value points to lower lipophilicity. As a reminder, the pKa is the negative logarithm of the acid dissociation constant. Low values mean a group that gives up its proton readily, high ones a group that holds its proton tightly.

Sequence of Coagulation factor X (P00742 41-179 limits assumed): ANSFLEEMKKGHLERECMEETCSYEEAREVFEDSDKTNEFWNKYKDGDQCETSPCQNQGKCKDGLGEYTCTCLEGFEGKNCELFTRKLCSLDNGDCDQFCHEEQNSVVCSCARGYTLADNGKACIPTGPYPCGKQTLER
Sequence of Coagulation factor X (P00742 235-488 limits assumed): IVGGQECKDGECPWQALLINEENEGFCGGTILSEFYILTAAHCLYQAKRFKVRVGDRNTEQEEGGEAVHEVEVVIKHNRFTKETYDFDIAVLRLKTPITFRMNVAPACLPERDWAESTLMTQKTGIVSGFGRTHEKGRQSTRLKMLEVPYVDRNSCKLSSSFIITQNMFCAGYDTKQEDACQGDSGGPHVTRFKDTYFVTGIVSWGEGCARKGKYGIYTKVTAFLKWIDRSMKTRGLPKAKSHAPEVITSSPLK
Sequence of CYP3A4 (P08684 whole entry): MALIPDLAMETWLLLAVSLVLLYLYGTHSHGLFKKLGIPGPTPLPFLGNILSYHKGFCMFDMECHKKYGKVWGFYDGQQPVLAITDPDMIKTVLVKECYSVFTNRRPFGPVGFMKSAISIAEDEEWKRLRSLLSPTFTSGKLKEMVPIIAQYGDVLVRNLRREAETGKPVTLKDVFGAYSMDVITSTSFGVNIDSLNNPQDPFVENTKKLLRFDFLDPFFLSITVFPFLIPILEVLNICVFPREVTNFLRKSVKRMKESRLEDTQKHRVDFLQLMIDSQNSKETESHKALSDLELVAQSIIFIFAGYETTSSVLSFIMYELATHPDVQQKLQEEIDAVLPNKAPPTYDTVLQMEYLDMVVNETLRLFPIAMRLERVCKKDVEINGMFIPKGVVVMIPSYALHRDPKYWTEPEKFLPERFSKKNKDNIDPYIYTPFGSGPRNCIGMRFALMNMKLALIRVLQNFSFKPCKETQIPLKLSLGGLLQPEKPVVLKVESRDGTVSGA

Take `Cc1nccn1CCCC1CCN(C(=O)CCS(=O)(=O)c2ccc3cc(Cl)ccc3c2)CC1`: the Activity in the data set with Plasma [1] was greater than 10 µM. The compound further displayed an IC50 against Coagulation factor X of 460 nM.
In the case of `Cc1nccn1CC1CCN(C(=O)CCS(=O)(=O)c2ccc3cc(Cl)ccc3c2)CC1`, in the data set on Plasma [1], the Activity came to 7.7 µM. In addition, the IC50 on Coagulation factor X is 910 nM.
Turning to `Cc1nccn1C1CCN(C(=O)CCS(=O)(=O)c2ccc3cc(Cl)ccc3c2)CC1`, the figures for the Activity with Plasma [1] and with Plasma [2] were 0.99 µM and 3.3 µM, respectively. For the same compound, 10 µM produced 34% inhibition against CYP3A4. The compound also showed an IC50 on Coagulation factor X of 170 nM. For the same compound, the Ratio in the data set with Plasma [3] turned out to be 1.1.
As to `O=C(CCS(=O)(=O)c1ccc2cc(Cl)ccc2c1)N1CCC(c2cnc3n2CCCC3)CC1`, the figures for the Activity in the data set with Plasma [1] and with Plasma [2] were 0.48 µM and 3 µM, respectively. Further, the inhibition at 10 µM at CYP3A4 amounted to 42%. Besides, the half-maximal inhibitory concentration (IC50) at Coagulation factor X came to 23 nM. For the same compound, in “physchem”, the logD came out at 2.2. In addition, the pKa in data set [4] came out at 8.2. Moreover, in the data set on Plasma [3], the Ratio is recorded as 1.1.
On to `O=C(CCS(=O)(=O)c1ccc2cc(Cl)ccc2c1)N1CCC(n2ccnc2)CC1`, for which the Activity in the data set on Plasma [1] is 7 µM. The IC50 against Coagulation factor X was found to be 1400 nM.
Turning to `Cc1nccn1CCN1CCN(C(=O)CCS(=O)(=O)c2ccc3cc(Cl)ccc3c2)CC1`, the Activity in the data set with Plasma [1] was 0.99 µM; in the data set with Plasma [2], 2.1 µM. For the same compound, testing at 10 µM at CYP3A4 gave an inhibition of 53%. In addition, half-maximal inhibition against Coagulation factor X (IC50) required 54 nM. In addition, in the data set on Plasma [3], the Ratio is 1.1.
`O=C(CCS(=O)(=O)c1ccc2cc(Cl)ccc2c1)N1CCC(c2ncc[nH]2)CC1`: the Activity in the data set on Plasma [1] is greater than 10 µM. For the same compound, it took 1600 nM to reach half-maximal inhibition against Coagulation factor X (IC50).
As to `Cc1nccn1CCCCC1CCN(C(=O)CCS(=O)(=O)c2ccc3cc(Cl)ccc3c2)CC1`, the Activity in the data set on Plasma [1] is greater than 10 µM. Moreover, at Coagulation factor X, the IC50 was found to be 300 nM.
Turning to `Cn1cncc1C1CCN(C(=O)CCS(=O)(=O)c2ccc3cc(Cl)ccc3c2)CC1`, the Activity in the data set on Plasma [1] came out at 0.49 µM; with Plasma [2], 2.7 µM. Also, the inhibition at 10 µM at CYP3A4 came to 82%. Further, the IC50 against Coagulation factor X stood at 56 nM. The same compound gave a logD in “physchem” of 2. Also, in data set [4], the pKa was determined as 7.2. In addition, in the data set on Plasma [3], the Ratio is on record as 1.2.
Take `Cc1nccn1CCC1CCN(C(=O)CCS(=O)(=O)c2ccc3cc(Cl)ccc3c2)CC1`: the Activity was 0.91 µM in the data set with Plasma [1] and 1.7 µM in the data set on Plasma [2]. The compound also registered an inhibition at 10 µM against CYP3A4 of 38%. On Coagulation factor X, this compound showed an IC50 of 37 nM. Besides, the logD in “physchem” amounted to 2.2. The pKa in data set [4] was determined as 7.9. Also, the Ratio with Plasma [3] came out at 1.1.
Consider `CCc1nccn1C1CCN(C(=O)CCS(=O)(=O)c2ccc3cc(Cl)ccc3c2)CC1`, for which the Activity in the data set with Plasma [1] was 1 µM. At Coagulation factor X, this compound yielded a 50% inhibitory concentration (IC50) of 160 nM.
Take `O=C(CCS(=O)(=O)c1ccc2cc(Cl)ccc2c1)N1CCC(c2cnc[nH]2)CC1`: the Activity in the data set on Plasma [1] amounted to 3 µM. On Coagulation factor X, this compound gave an IC50 of 170 nM. The same compound yielded a logD in the data set “physchem” of 2. Moreover, the pKa in data set [4] came to 6.9.
As to `Cn1ccnc1C1CCN(C(=O)CCS(=O)(=O)c2ccc3cc(Cl)ccc3c2)CC1`, the Activity with Plasma [1] came out at 2.1 µM. In addition, the IC50 against Coagulation factor X is 56 nM.
Regarding `O=C(CCS(=O)(=O)c1ccc2cc(Cl)ccc2c1)N1CCC(c2cnc3ccccn23)CC1`, in the data set with Plasma [1], the Activity was 2.2 µM. In addition, the IC50 against Coagulation factor X was 12 nM. In “physchem”, this compound came in with a log distribution coefficient (logD) of 2.5. For the same compound, the pKa in data set [4] was 5.9.
Turning to `Cc1nc(C)n2c1CN(C1CCN(C(=O)CCS(=O)(=O)c3ccc4cc(Cl)ccc4c3)CC1)C2=O`, the results for the Activity in the data set with Plasma [1] and with Plasma [2] were 1.2 µM and 2.5 µM, respectively. In addition, at CYP3A4, at 10 µM the inhibition was 62%. Also, at Coagulation factor X, the IC50 amounted to 5.3 nM. In the data set “physchem”, this compound showed a logD of 2.5. Further, the pKa in data set [4] amounted to 5.4. Further, the Ratio with Plasma [3] is 2.
Take `Cc1ncc(C2CCN(C(=O)CCS(=O)(=O)c3ccc4cc(Cl)ccc4c3)CC2)[nH]1`: the Activity in the data set with Plasma [1] came out at 2.5 µM. In addition, the IC50 against Coagulation factor X was 120 nM. This compound also showed a logD in the data set “physchem” of 2. Moreover, in data set [4], the pKa is 7.9.
With `Cc1ncc(C2CCN(C(=O)CCS(=O)(=O)c3ccc4cc(Cl)ccc4c3)CC2)n1C`, the Activity with Plasma [1] stood at 0.56 µM; in the data set on Plasma [2] it was 3.4 µM. In addition, at CYP3A4, 10 µM produced 25% inhibition. This compound also gave a pKa in data set [4] of 8.2.
Take `O=C(CCS(=O)(=O)c1ccc2cc(Cl)ccc2c1)N1CCN(c2cccc3nc(CO)cn23)CC1`: the IC50 against Coagulation factor X is 9.7 nM.
As for `Cc1ncc2n1C(=O)N(N1CCN(C(=O)CCS(=O)(=O)c3ccc4cc(Cl)ccc4c3)CC1)C2`, the Activity in the data set with Plasma [1] was found to be 0.61 µM; with Plasma [2], 0.9 µM. 10 µM produced 38% inhibition against CYP3A4. The compound further returned an IC50 against Coagulation factor X of 6.9 nM. In “physchem”, this compound showed a logD of 2.1. This compound displayed a pKa in data set [4] of 5. In the data set on Plasma [3], the Ratio was 2.8.
In the case of `CCCc1nccn1C1CCN(C(=O)CCS(=O)(=O)c2ccc3cc(Cl)ccc3c2)CC1`, in the data set on Plasma [1], the Activity came to 2 µM. This compound also came in with an IC50 at Coagulation factor X of 230 nM.
